Measured values pooled from the literature.
Lines come from different studies, so protocols differ.

CN1C(=O)CC(=O)N(c2ccccc2)c2cc(Cl)ccc21 — ED50 (MES seizures; rat; intraperitoneal): 36.3 mg/kg
CCCC(=O)CP(=O)(O)O — MIC (Bacillus anthracis; microbial growth; STERNE34F2): 100 µg/mL
O=C(O)CCCCCCCCCCCCCCCc1ccccc1 — IC50 (Leishmania infantum; parasite growth; mouse Splenocyte; 72 h, intracellular, amastigote): 3 to 6 µM
CCCCCCCCCCCC(=O)NP(=O)(O)O — MIC (Bacillus anthracis; microbial growth; STERNE34F2): > 200 µg/mL
CCOC(=O)Nc1ccc(NCc2ccc(F)cc2)cc1N — ED50 (MES seizures; rat; oral): 12.1 mg/kg
CCCCCCCCCCCC(=O)CP(=O)(O)O — MIC (Bacillus anthracis; microbial growth; STERNE34F2): 50 µg/mL
CC(C)[C@H](N)C(=O)OCCCCCn1cnc2nc(NCc3ccc(Cl)c(Cl)c3)[nH]c(=O)c21 — MIC (Bifidobacterium; microbial growth, agar dilution; 48 h): 32 µg/mL
CC1=NN(CNc2ccc(C(=O)O)cc2)C(=O)C1=NNn1c(-c2ccccc2)nc2ccccc2c1=O — MIC (Vibrio cholerae; microbial growth, broth dilution; 24 h): 50.5 µM
C=CCCCCCCCCC(=O)C(F)(F)P(=O)(O)O — MIC (Bacillus anthracis; microbial growth; STERNE34F2): > 200 µg/mL
O=C1NN=C(N=Cc2ccccc2)C1=NNn1c(-c2ccccc2)nc2ccccc2c1=O — MIC (Vibrio cholerae; microbial growth, broth dilution; 24 h): 114 µM
CC(C=CC(O)=C1C(=O)CNC1=O)=CC(C)C1OC2(C)OC(C(O)C=C2C)C1C (stereo not shown) — MIC (Bacillus anthracis; microbial growth; 34F2): 25 µM
CN[C@@H]1[C@H](O)[C@H](NC)[C@H]2O[C@@]3(O)C(=O)C[C@@H](C)O[C@H]3O[C@@H]2[C@H]1O — MIC (Bacillus anthracis; microbial growth; STERNE34F2): 25 µg/mL
O=C1NN=C(N=Cc2ccccc2O)C1=NNn1c(-c2ccccc2)nc2ccccc2c1=O — MIC (Vibrio cholerae; microbial growth, broth dilution; 24 h): 55.4 µM
OC[C@H]1O[C@@H](n2cnc3c(NC4CCCC4)ncnc32)[C@H](O)[C@@H]1O — ED50 (MES seizures; rat; intraperitoneal): 6.7 mg/kg
CCCCCCCCCCCCCCCC(=O)NS(=O)(=O)Oc1ccc(OC)cc1 — MIC (Bacillus anthracis; microbial growth; STERNE34F2): 3.12 µg/mL
O=C(O)c1cn(C2CC2)c2cc(N3CCNCC3)c(F)cc2c1=O — MIC (Bacillus anthracis; microbial growth; 34F2): 0.781 µM
CN[C@H](CC(C)C)C(=O)N[C@H]1C(=O)N[C@@H](CC(N)=O)C(=O)N[C@H]2C(=O)N[C@H]3C(=O)N[C@H](C(=O)N[C@H](C(=O)O)c4cc(O)cc(O)c4-c4cc3ccc4O)[C@H](O)c3ccc(c(Cl)c3)Oc3cc2cc(c3O[C@@H]2O[C@H](CO)[C@@H](O)[C@H](O)[C@H]2O[C@H]2C[C@](C)(N)[C@H](O)[C@H](C)O2)Oc2ccc(cc2Cl)[C@H]1O — MIC (Streptococcus pyogenes; microbial growth): 0.25 µg/mL
CC1=NN(CNc2ccc(Cl)cc2)C(=O)C1=NNn1c(-c2ccccc2)nc2ccccc2c1=O — MIC (Vibrio cholerae; microbial growth, broth dilution; 24 h): 103 µM
O=C(CCCCC1CCCCC1)NP(=O)(O)O — MIC (Bacillus anthracis; microbial growth; STERNE34F2): > 200 µg/mL
